Legend:
[1] = molecular target: T1, Transient receptor potential cation channel subfamily V member 3 (Homo sapiens) (UniProt Q8NET8); assay: (§1) Antagonist activity at human TRPV3 expressed in recombinant HEK293 cells assessed as inhibition of 2-APB induced calcium flux by FLIPR analysis; format: cell-based
T1 sequence (whole entry): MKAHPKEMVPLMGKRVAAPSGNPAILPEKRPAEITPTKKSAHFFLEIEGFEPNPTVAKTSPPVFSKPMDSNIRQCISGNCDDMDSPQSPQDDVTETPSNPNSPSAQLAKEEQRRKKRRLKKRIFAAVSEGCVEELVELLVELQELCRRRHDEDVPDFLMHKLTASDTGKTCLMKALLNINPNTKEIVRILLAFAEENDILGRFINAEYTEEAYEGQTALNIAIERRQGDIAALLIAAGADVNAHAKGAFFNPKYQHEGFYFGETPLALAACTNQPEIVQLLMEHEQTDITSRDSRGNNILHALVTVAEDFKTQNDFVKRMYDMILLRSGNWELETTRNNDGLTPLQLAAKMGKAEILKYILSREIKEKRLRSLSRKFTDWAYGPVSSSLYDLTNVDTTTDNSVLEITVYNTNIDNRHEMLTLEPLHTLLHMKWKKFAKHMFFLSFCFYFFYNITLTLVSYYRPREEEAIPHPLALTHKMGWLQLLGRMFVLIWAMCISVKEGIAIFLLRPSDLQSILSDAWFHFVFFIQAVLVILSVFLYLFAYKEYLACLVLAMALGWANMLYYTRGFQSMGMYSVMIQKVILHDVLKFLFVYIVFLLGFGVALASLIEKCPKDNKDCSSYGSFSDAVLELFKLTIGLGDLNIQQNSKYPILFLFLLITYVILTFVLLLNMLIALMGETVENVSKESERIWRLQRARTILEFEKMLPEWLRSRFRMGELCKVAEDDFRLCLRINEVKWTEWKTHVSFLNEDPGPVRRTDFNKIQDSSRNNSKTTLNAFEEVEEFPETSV
Summary of the method: (§2)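 HEK293 cells stably expressing human TRPV3 (I25V variant), plated the day before in DMEM + 10% FBS at 37 °C, 5% CO2. Calcium 4 dye loaded in Ca/Mg-free HEPES D-PBS pH 7.4 for 1–2 h at room temperature. Compound dilutions added with 3 min baseline, then 2-APB at 60 µM final; Ca2+ flux read 3 min on FLIPR. Kb from at least duplicates, averaged across independent runs.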

Liver microsome [2] = assay: Unbound intrinsic clearance in rat liver microsomes after 5 hrs by LC-MS/MS analysis; format: ADME
Summary of the method: (§3)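 Microsomal stability run in an automated high-throughput plate format. Intrinsic clearance corrected for nonspecific microsomal binding using measured unbound fraction (fu,mic), reported as unbound Clint in L/h/kg.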

Liver microsome [3] = assay: Unbound intrinsic clearance in human liver microsomes after 5 hrs by LC-MS/MS analysis; format: ADME; summary of the method: as §3
Rattus norvegicus [4] = species on record: Rattus norvegicus; assay: Cardiotoxicity in rat assessed as increase in cardiac contractility at plasma concentration of 4.7 ug/ml; format: toxicity, organism-based
Plasma = assay: Plasma concentration in rat; format: ADME, cell-free
Rattus norvegicus [5] = species on record: Rattus norvegicus; assay: Cardiotoxicity in rat assessed as increase in mean arterial pressure; format: toxicity, organism-based, Artery; conditions: in vivo
[6] = molecular target: T2, Nuclear receptor subfamily 1 group I member 2 (Homo sapiens, UniProt O75469); assay: Activation of human PXR; format: ADME; conditions: for Activity: human
T2 sequence (O75469 whole entry): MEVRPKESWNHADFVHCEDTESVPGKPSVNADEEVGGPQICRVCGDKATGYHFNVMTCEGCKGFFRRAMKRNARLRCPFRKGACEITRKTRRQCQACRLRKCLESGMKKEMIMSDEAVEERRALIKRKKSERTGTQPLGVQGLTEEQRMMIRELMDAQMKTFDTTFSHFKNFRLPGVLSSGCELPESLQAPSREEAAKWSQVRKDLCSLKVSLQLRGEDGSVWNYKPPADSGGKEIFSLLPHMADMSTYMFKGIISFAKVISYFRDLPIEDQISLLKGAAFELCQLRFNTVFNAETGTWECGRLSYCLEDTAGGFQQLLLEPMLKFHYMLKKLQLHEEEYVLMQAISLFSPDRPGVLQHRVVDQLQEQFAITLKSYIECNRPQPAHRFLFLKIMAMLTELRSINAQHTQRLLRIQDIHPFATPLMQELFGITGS

[7] = Total plasma clearance in rat at 1 mg/kg, iv; format: ADME, organism-based
Summary of the method: (§4)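 Rat pharmacokinetics: iv dose 1 mg/kg; po dose 1 or 2 mg/kg depending on compound. AUC taken over 0–8 h. Unbound parameters calculated using plasma free fraction.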

[8] = […] plasma clearance in rat at 1 mg/kg, iv; format: ADME, organism-based; conditions: read-out: CL free (converted); summary of the method: as §4
[9] = Volume of distribution at steady state in rat at 1 mg/kg, iv or 1 mg/kg, po; format: ADME, organism-based; conditions: in vivo, read-out: Vdss; summary of the method: as §4
[10] = Half life in rat at 1 mg/kg, iv; format: ADME, organism-based; conditions: in vivo; summary of the method: as §4
[11] = Cmax in rat at 1 mg/kg, iv or 1 mg/kg, po; format: ADME, organism-based; conditions: in vivo; summary of the method: as §4
[12] = AUC(0 to 8 hrs) in rat at 1 mg/kg, po; format: ADME, organism-based; parameters: time < 6 hr, dose 1 mg/kg, route oral; conditions: in vivo; summary of the method: as §4
Rattus norvegicus [13] = assay: Unbound AUC(0 to 8 hrs) in rat at 1 mg/kg, po; format: ADME, organism-based; conditions: in vivo; summary of the method: as §4
[14] = Oral bioavailability in rat at 1 mg/kg; format: ADME, organism-based; conditions: in vivo; summary of the method: as §4
[15] = molecular target: T1, Transient receptor potential cation channel subfamily V member 3 (Homo sapiens); assay: Antagonist activity at human TRPV3 expressed in recombinant HEK293 cells assessed as free plasma level adjusted concentration for inhibition of 2-APB induced calcium flux by FLIPR analysis; format: cell-based
Summary of the method: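 FLIPR Kb from the 2-APB (60 µM final) Ca2+ flux assay in human TRPV3 HEK293 cells, converted to an unbound value using the measured free fraction in plasma.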

[16] = Fraction unbound in human plasma; format: ADME, cell-free
Liver microsome [17] = assay: Drug metabolism in rat liver microsomes assessed as cyclobutane ring oxidation after 1 hr by HPLC analysis; format: ADME
Summary of the method: (§5)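 Compound incubated in rat liver microsomes for 1 h at 37 °C. Metabolite distribution analysed by HPLC; metabolite structures assigned by 1H NMR.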

Liver microsome [18] = assay: Drug metabolism in rat liver microsomes assessed as aromatic ring oxidation after 1 hr by HPLC analysis; format: ADME; summary of the method: as §5
Liver microsome [19] = assay: Drug metabolism in rat liver microsomes assessed as alcohol group oxidation after 1 hr by HPLC analysis; format: ADME; summary of the method: as §5
[20] = molecular target: T3, Transient receptor potential cation channel subfamily V member 3 (Homo sapiens, UniProt Q8NET8); assay: as §1; format: cell-based; summary of the method: as §2
T3 sequence (Q8NET8 whole entry): T1 sequence (whole entry)

| Structure (SMILES) | Kb [1] | CL free (Liver microsome [2]) | CL free (Liver microsome [3]) | Activity (Rattus norvegicus [4]) | Activity (Rattus norvegicus [5]) | Activity [6] | further results |
| --- | --- | --- | --- | --- | --- | --- | --- |
| O[C@H](c1ccccn1)C1(c2ccc(OC(F)(F)F)cc2)CC(F)(F)C1 | 40 nM | 12 L/h/kg | 11 L/h/kg | 29% | 16% |  | Cp (Plasma): 4.7 µg/mL; EC50 [6]: 5.7 µM |
| C[C@]1(c2ccc(OC(F)(F)F)cc2)C[C@](O)(c2ccccn2)CO1 (single isomer, unassigned) | 420 nM | 10 L/h/kg | 7 L/h/kg |  |  |  | clearance [7]: 10 mL/min/kg; clearance [8]: 293 mL/min/kg; Vd [9]: 3.2 L/kg; half-life [10]: 228 min; Cmax [11]: 130 ng/mL; AUC(0-t) at 6 h [12]: 930 ng·h/mL; fAUC (Rattus norvegicus [13]): 0.03 µg·h/mL; bioavailability [14]: 56%; Kb [15]: 12 µM; fraction unbound [16]: 0.06 |
| C[C@]1(O)C[C@@](c2ccnc(C(F)(F)F)c2)([C@H](O)c2ccccn2)C1 | 4270 nM | 3 L/h/kg | 4 L/h/kg | Non-toxic | Non-toxic | Not Active |  |
| C[C@]1(O)C[C@@](c2ccc(OC(F)(F)F)cc2)([C@H](O)c2ccccn2)C1 | 330 nM | 8 L/h/kg | 4 L/h/kg | Non-toxic | Non-toxic | Not Active |  |
| O[C@H](c1ccccn1)[C@]1(c2ccc(C(F)(F)F)cc2)C[C@H](O)C1 | 2240 nM | 3 L/h/kg | 3 L/h/kg | Non-toxic | Non-toxic | Not Active |  |
| O[C@H](c1ccccn1)C1(c2ccc(Cl)c(Cl)c2)CCC1 | 80 nM | 151 L/h/kg | 41 L/h/kg |  |  |  | Drug metabolism (Liver microsome [17]): metabolite_detected; Drug metabolism (Liver microsome [18]): metabolite_detected; Drug metabolism (Liver microsome [19]): metabolite_detected; IC50 [20]: 160 nM; fraction unbound [16]: 0.007 |
| C[C@]1(O)C[C@@](c2cccc(OC(F)(F)F)c2)([C@H](O)c2ccccn2)C1 | 280 nM | 12 L/h/kg | 10 L/h/kg | Non-toxic | Non-toxic | Not Active |  |
| O[C@H](c1ccccn1)[C@]1(c2cc(C(F)(F)F)ccn2)C[C@@H](O)C1 | 320 nM | 3 L/h/kg | 2 L/h/kg | Non-toxic | Non-toxic | Not Active |  |
| C[C@]1(O)C[C@@](c2ccc(C(F)(F)F)cc2)([C@H](O)c2ccccn2)C1 | 840 nM | 9 L/h/kg | 3 L/h/kg | Non-toxic | Non-toxic | Not Active |  |
| O[C@H](c1ccccn1)[C@]1(c2ccnc(C(F)(F)F)c2)C[C@@H](O)C1 | 530 nM | 12 L/h/kg | 5 L/h/kg | Non-toxic | Non-toxic | Not Active |  |
| C[C@]1(O)C[C@@](c2cc(C(F)(F)F)ccn2)([C@H](O)c2ccccn2)C1 | 730 nM | 7 L/h/kg | 2 L/h/kg | Non-toxic | Non-toxic | Not Active |  |
| C[C@]1(O)C[C@@](c2cccc(C(F)(F)F)c2)([C@H](O)c2ccccn2)C1 | 300 nM | 19 L/h/kg | 9 L/h/kg | Non-toxic | Non-toxic | Not Active |  |
| C[C@]1(O)C[C@](c2cccc(OC(F)(F)F)c2)([C@H](O)c2ccccn2)C1 | 1310 nM | 3 L/h/kg | 7 L/h/kg | Non-toxic | Non-toxic | Not Active |  |

Reference: ChEMBL document CHEMBL3826935, “Synthesis and Pharmacology of (Pyridin-2-yl)methanol Derivatives as Novel and Selective Transient Receptor Potential Vanilloid 3 Antagonists” (J Med Chem, 2016)
